Data reported in ChEMBL document CHEMBL5058577, “EUbOPEN Chemogenomics Library 2 (Multiplex)” (2022).

Test system: U2OS
Test: Multiplex assay against U2OS
Type: toxicity, cell-based
Conditions: human
Outline: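 Imaging took place on a CQ1 microscope at 37°C and 5% CO2 once compound had been added to live cells stained at seeding with Hoechst33342, BioTracker Green Microtubule Cytoskeleton Dye, MitoTracker Red and Annexin V Alexa Fluor 680. CellPathfinder machine-learning gating classed cells as Hoechst high-intensity objects or normal cells, classed normal cells as having healthy, pyknosed or fragmented nuclei, and classed pyknosed cells as mitotic or apoptotic. Tubulin, mitochondrial-mass and membrane-permeability phenotypes are per cents of the healthy-nucleus cells.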

[1] = 12 h, 1 µM, compound concentration 1 uM, replicate 1
[2] = 12 h, 1 µM, compound concentration 1 uM, replicate 2
[3] = 12 h, 10 µM, compound concentration 10 uM, replicate 1
[4] = 12 h, 10 µM, compound concentration 10 uM, replicate 2
[5] = 24 h, 1 µM, compound concentration 1 uM, replicate 1
[6] = 24 h, 1 µM, compound concentration 1 uM, replicate 2
[7] = 24 h, 10 µM, compound concentration 10 uM, replicate 1
[8] = 24 h, 10 µM, compound concentration 10 uM, replicate 2
[9] = 48 h, 1 µM, compound concentration 1 uM, replicate 1
[10] = 48 h, 1 µM, compound concentration 1 uM, replicate 2
[11] = 48 h, 10 µM, compound concentration 10 uM, replicate 1
[12] = 48 h, 10 µM, compound concentration 10 uM, replicate 2

For `CCCC(CCC)C(=O)O` [VALPROIC ACID], the “Population Apoptotic (%)” value [1] was 72%, the “Population Fragmented Nuclei (%)” value [1] was 28% and the “Population Healthy Nuclei (%)” value [1] was 63%. The “Population Hoechst High Intensity Objects (%)” value [1] was 6%, the “Population Membrane Permeable-Phenotype (%)” value [1] was 9% and the “Population Mitochondria Different-Phenotype (%)” value [1] was 7%. The “Population Mitotic Cells (%)” value [1] was 27%, the “Population Normal (%)” value [1] was 93% and the “Population Pyknosed Nuclei (%)” value [1] was 8%. The “Population Tubulin-Different-Phenotype (%)” value [1] was 8%, the “Population Apoptotic (%)” value [2] was 66% and the “Population Fragmented Nuclei (%)” value [2] was 14%. For the same molecule, the “Population Healthy Nuclei (%)” value [2] was 77%, the “Population Hoechst High Intensity Objects (%)” value [2] was 2% and the “Population Membrane Permeable-Phenotype (%)” value [2] was 8%. For the same molecule, the “Population Mitochondria Different-Phenotype (%)” value [2] was 3%, the “Population Mitotic Cells (%)” value [2] was 33% and the “Population Normal (%)” value [2] was 97%. The “Population Tubulin-Different-Phenotype (%)” value [2] was 6%, the “Population Apoptotic (%)” value [3] was 77% and the “Population Fragmented Nuclei (%)” value [3] was 30%. The “Population Healthy Nuclei (%)” value [3] was 66%, the “Population Hoechst High Intensity Objects (%)” value [3] was 4% and the “Population Membrane Permeable-Phenotype (%)” value [3] was 6%. For the same molecule, the “Population Mitochondria Different-Phenotype (%)” value [3] was 3%, the “Population Mitotic Cells (%)” value [3] was 22% and the “Population Normal (%)” value [3] was 95%. For the same molecule, the “Population Pyknosed Nuclei (%)” value [3] was 3%, the “Population Tubulin-Different-Phenotype (%)” value [3] was 4% and the “Population Apoptotic (%)” value [4] was 85%. The “Population Fragmented Nuclei (%)” value [4] was 21%, the “Population Healthy Nuclei (%)” value [4] was 70% and the “Population Hoechst High Intensity Objects (%)” value [4] was 0%. For the same molecule, the “Population Membrane Permeable-Phenotype (%)” value [4] was 4%, the “Population Mitochondria Different-Phenotype (%)” value [4] was 4% and the “Population Mitotic Cells (%)” value [4] was 14%. For the same molecule, the “Population Normal (%)” value [4] was 100%, the “Population Pyknosed Nuclei (%)” value [4] was 7% and the “Population Apoptotic (%)” value [5] was 84%. The “Population Fragmented Nuclei (%)” value [5] was 24%, the “Population Healthy Nuclei (%)” value [5] was 66% and the “Population Hoechst High Intensity Objects (%)” value [5] was 6%. The “Population Membrane Permeable-Phenotype (%)” value [5] was 9%, the “Population Mitochondria Different-Phenotype (%)” value [5] was 6% and the “Population Mitotic Cells (%)” value [5] was 16%. The “Population Normal (%)” value [5] was 93%, the “Population Pyknosed Nuclei (%)” value [5] was 8% and the “Population Tubulin-Different-Phenotype (%)” value [5] was 9%. For the same molecule, the “Population Apoptotic (%)” value [6] was 100%, the “Population Fragmented Nuclei (%)” value [6] was 17% and the “Population Healthy Nuclei (%)” value [6] was 74%. The “Population Hoechst High Intensity Objects (%)” value [6] was 3%, the “Population Mitochondria Different-Phenotype (%)” value [6] was 2% and the “Population Mitotic Cells (%)” value [6] was 0%. The “Population Normal (%)” value [6] was 96%, the “Population Tubulin-Different-Phenotype (%)” value [6] was 7% and the “Population Apoptotic (%)” value [7] was 83%. For the same molecule, the “Population Fragmented Nuclei (%)” value [7] was 25%, the “Population Healthy Nuclei (%)” value [7] was 71% and the “Population Hoechst High Intensity Objects (%)” value [7] was 2%. The “Population Membrane Permeable-Phenotype (%)” value [7] was 4%, the “Population Mitochondria Different-Phenotype (%)” value [7] was 3% and the “Population Mitotic Cells (%)” value [7] was 16%. For the same molecule, the “Population Normal (%)” value [7] was 97%, the “Population Pyknosed Nuclei (%)” value [7] was 3% and the “Population Tubulin-Different-Phenotype (%)” value [7] was 3%. The “Population Apoptotic (%)” value [8] was 100%, the “Population Fragmented Nuclei (%)” value [8] was 17% and the “Population Healthy Nuclei (%)” value [8] was 78%. For the same molecule, the “Population Hoechst High Intensity Objects (%)” value [8] was 0%, the “Population Membrane Permeable-Phenotype (%)” value [8] was 8% and the “Population Mitochondria Different-Phenotype (%)” value [8] was 4%. The “Population Mitotic Cells (%)” value [8] was 0%, the “Population Normal (%)” value [8] was 100% and the “Population Pyknosed Nuclei (%)” value [8] was 4%. For the same molecule, the “Population Tubulin-Different-Phenotype (%)” value [8] was 5%, the “Population Apoptotic (%)” value [9] was 76% and the “Population Fragmented Nuclei (%)” value [9] was 20%. The “Population Healthy Nuclei (%)” value [9] was 69%, the “Population Hoechst High Intensity Objects (%)” value [9] was 3% and the “Population Membrane Permeable-Phenotype (%)” value [9] was 7%. The “Population Mitochondria Different-Phenotype (%)” value [9] was 5%, the “Population Mitotic Cells (%)” value [9] was 23% and the “Population Normal (%)” value [9] was 96%. The “Population Pyknosed Nuclei (%)” value [9] was 9%, the “Population Tubulin-Different-Phenotype (%)” value [9] was 5% and the “Population Apoptotic (%)” value [10] was 91%. The “Population Fragmented Nuclei (%)” value [10] was 16%, the “Population Healthy Nuclei (%)” value [10] was 72% and the “Population Membrane Permeable-Phenotype (%)” value [10] was 8%. The “Population Mitotic Cells (%)” value [10] was 8%, the “Population Pyknosed Nuclei (%)” value [10] was 11% and the “Population Tubulin-Different-Phenotype (%)” value [10] was 6%. For the same molecule, the “Population Apoptotic (%)” value [11] was 91%, the “Population Fragmented Nuclei (%)” value [11] was 20% and the “Population Healthy Nuclei (%)” value [11] was 71%. For the same molecule, the “Population Hoechst High Intensity Objects (%)” value [11] was 2%, the “Population Membrane Permeable-Phenotype (%)” value [11] was 3% and the “Population Mitochondria Different-Phenotype (%)” value [11] was 2%. For the same molecule, the “Population Mitotic Cells (%)” value [11] was 8%, the “Population Normal (%)” value [11] was 97% and the “Population Pyknosed Nuclei (%)” value [11] was 7%. For the same molecule, the “Population Tubulin-Different-Phenotype (%)” value [11] was 1%, the “Population Apoptotic (%)” value [12] was 93% and the “Population Hoechst High Intensity Objects (%)” value [12] was 1%. For the same molecule, the “Population Membrane Permeable-Phenotype (%)” value [12] was 9%, the “Population Mitotic Cells (%)” value [12] was 6% and the “Population Normal (%)” value [12] was 98%. For the same molecule, the “Population Tubulin-Different-Phenotype (%)” value [12] was 4%.
